# Laboratory results taken from ChEMBL document CHEMBL4689842, “EUbOPEN Chemogenomics Library wave 1” (2021).
# System: HEK-293T
# Test: Multiplex assay against HEK293T;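 on Population Tubulin-Different-Phenotype (%): share of the cells with healthy nuclei that show this phenotype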
# Format: toxicity, cell-based
# Details: human
# Procedure, shortened: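 Per cents of healthy-nucleus cells form the tubulin, mitochondrial-mass and membrane-permeability phenotype values. Live cells were stained at seeding with Hoechst33342, BioTracker Green Microtubule Cytoskeleton Dye, MitoTracker Red and Annexin V Alexa Fluor 680. After compound addition they were imaged on a CQ1 microscope at 37°C and 5% CO2, and CellPathfinder machine-learning gating split them into Hoechst high-intensity objects or normal cells, normal cells into healthy, pyknosed or fragmented nuclei, and pyknosed cells into mitotic or apoptotic.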
# [1] = 12 h, 1 µM, compound concentration 1 uM, replicate 1
# [2] = 12 h, 1 µM, compound concentration 1 uM, replicate 2
# [3] = 12 h, 10 µM, compound concentration 10 uM, replicate 1
# [4] = 12 h, 10 µM, compound concentration 10 uM, replicate 2
# [5] = 24 h, 1 µM, compound concentration 1 uM, replicate 1
# [6] = 24 h, 1 µM, compound concentration 1 uM, replicate 2
# [7] = 24 h, 10 µM, compound concentration 10 uM, replicate 1
# [8] = 24 h, 10 µM, compound concentration 10 uM, replicate 2
smiles,measurement,setting,value
CC(C)(C)c1cnc(CSc2cnc(NC(=O)C3CCNCC3)s2)o1 [BMS-387032],Population Apoptotic (%),[1],25%
same,Population Fragmented Nuclei (%),[1],21%
same,Population Healthy Nuclei (%),[1],51%
same,Population Hoechst High Intensity Objects (%),[1],19%
same,Population Membrane Permeable-Phenotype (%),[1],3%
same,Population Mitochondria Different-Phenotype (%),[1],8%
same,Population Mitotic Cells (%),[1],74%
same,Population Normal (%),[1],80%
same,Population Pyknosed Nuclei (%),[1],27%
same,Population Tubulin-Different-Phenotype (%),[1],4%
same,Total Cell Count,[1],507
same,Population Apoptotic (%),[2],21%
same,Population Fragmented Nuclei (%),[2],4%
same,Population Healthy Nuclei (%),[2],85%
same,Population Hoechst High Intensity Objects (%),[2],4%
same,Population Membrane Permeable-Phenotype (%),[2],1%
same,Population Mitochondria Different-Phenotype (%),[2],25%
same,Population Mitotic Cells (%),[2],78%
same,Population Normal (%),[2],95%
same,Population Pyknosed Nuclei (%),[2],10%
same,Population Tubulin-Different-Phenotype (%),[2],13%
same,Total Cell Count,[2],981
same,Population Apoptotic (%),[3],23%
same,Population Fragmented Nuclei (%),[3],15%
same,Population Healthy Nuclei (%),[3],51%
same,Population Hoechst High Intensity Objects (%),[3],21%
same,Population Membrane Permeable-Phenotype (%),[3],4%
same,Population Mitochondria Different-Phenotype (%),[3],17%
same,Population Mitotic Cells (%),[3],76%
same,Population Normal (%),[3],78%
same,Population Pyknosed Nuclei (%),[3],33%
same,Population Tubulin-Different-Phenotype (%),[3],27%
same,Total Cell Count,[3],549
same,Population Apoptotic (%),[4],24%
same,Population Fragmented Nuclei (%),[4],2%
same,Population Healthy Nuclei (%),[4],86%
same,Population Hoechst High Intensity Objects (%),[4],10%
same,Population Membrane Permeable-Phenotype (%),[4],1%
same,Population Mitochondria Different-Phenotype (%),[4],42%
same,Population Mitotic Cells (%),[4],75%
same,Population Normal (%),[4],90%
same,Population Pyknosed Nuclei (%),[4],10%
same,Population Tubulin-Different-Phenotype (%),[4],58%
same,Total Cell Count,[4],880
same,Population Apoptotic (%),[5],27%
same,Population Fragmented Nuclei (%),[5],21%
same,Population Healthy Nuclei (%),[5],53%
same,Population Hoechst High Intensity Objects (%),[5],20%
same,Population Membrane Permeable-Phenotype (%),[5],6%
same,Population Mitochondria Different-Phenotype (%),[5],9%
same,Population Mitotic Cells (%),[5],72%
same,Population Normal (%),[5],79%
same,Population Pyknosed Nuclei (%),[5],24%
same,Population Tubulin-Different-Phenotype (%),[5],9%
same,Total Cell Count,[5],451
same,Population Apoptotic (%),[6],22%
same,Population Fragmented Nuclei (%),[6],6%
same,Population Healthy Nuclei (%),[6],87%
same,Population Hoechst High Intensity Objects (%),[6],8%
same,Population Membrane Permeable-Phenotype (%),[6],1%
same,Population Mitochondria Different-Phenotype (%),[6],22%
same,Population Mitotic Cells (%),[6],77%
same,Population Normal (%),[6],91%
same,Population Pyknosed Nuclei (%),[6],5%
same,Population Tubulin-Different-Phenotype (%),[6],17%
same,Total Cell Count,[6],934
same,Population Apoptotic (%),[7],27%
same,Population Fragmented Nuclei (%),[7],16%
same,Population Healthy Nuclei (%),[7],45%
same,Population Hoechst High Intensity Objects (%),[7],23%
same,Population Membrane Permeable-Phenotype (%),[7],1%
same,Population Mitochondria Different-Phenotype (%),[7],34%
same,Population Mitotic Cells (%),[7],72%
same,Population Normal (%),[7],76%
same,Population Pyknosed Nuclei (%),[7],38%
same,Population Tubulin-Different-Phenotype (%),[7],30%
same,Total Cell Count,[7],494
same,Population Apoptotic (%),[8],31%
same,Population Fragmented Nuclei (%),[8],3%
same,Population Healthy Nuclei (%),[8],83%
same,Population Hoechst High Intensity Objects (%),[8],14%
same,Population Membrane Permeable-Phenotype (%),[8],0%
same,Population Mitochondria Different-Phenotype (%),[8],54%
same,Population Mitotic Cells (%),[8],68%
same,Population Normal (%),[8],85%
same,Population Pyknosed Nuclei (%),[8],13%
same,Population Tubulin-Different-Phenotype (%),[8],61%
same,Total Cell Count,[8],828
